Assay results reported in ChEMBL document CHEMBL1155784, “Aromatic 2-chloroethyl urea derivatives and bioisosteres. Part 2: Cytocidal activity and effects on the nuclear translocation of thioredoxin-1, and the cell cycle progression” (2008).
Active and inactive are the calls of the source. The rule behind the calls is not given here.

How the values were obtained:
HT-29 = test: Growth inhibition of human HT29 cells after 48 hrs by sulforhodamine B assay; type: functional; conditions: HT-29, 48 h
Procedure, shortened: (§1)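 NCI-style sulforhodamine B assay. HT-29 (5×10³), M21 or MCF-7 (3.5×10³) cells were grown 24 h, then given DMSO-solubilized drug at 100 to 0.7 µM final (DMSO <0.5%) for 48 h. Fixed in cold 10% TCA, stained with 0.1% SRB, read at 585 nm after subtracting a day-0 plate. Inhibition is relative to DMSO controls; GI50 from at least triplicate runs.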

M21 [1] = test: Growth inhibition of human M21 cells after 48 hrs by sulforhodamine B assay; type: functional; conditions: M21, 48 h; procedure, shortened: as §1
MCF7 [2] = test: Growth inhibition of human MCF7 cells after 48 hrs by sulforhodamine B assay; type: functional; conditions: MCF7, 48 h; procedure, shortened: as §1
M21 [3] = test: Inhibition of nuclear translocation of thioredoxin 1 in human M21 cells at 50 uM after 18 hrs by immunocytochemistry; type: functional, cell-based
Procedure, shortened: (§2)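 M21 cells seeded on fibronectin-coated coverslips, held 18 h at 37 °C, then treated with compounds (5–50 µM; reference agents 0.1–40 µM) or 0.1% DMSO. Fixed in 3.7% formaldehyde, permeabilized with 0.1% saponin, and blocked in 3% BSA. Stained 1 h at 37 °C with anti-thioredoxin-1 monoclonal (1/200), then with Alexa-488 anti-mouse IgG plus DAPI for nuclei.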

M21 [4] = test: Inhibition of nuclear translocation of thioredoxin 1 in human M21 cells at 10 uM after 18 hrs by immunocytochemistry; type: functional, cell-based; procedure, shortened: as §2
MCF7 [5] = test: Cell cycle arrest in human MCF7 cells assessed as […] phase accumulation at 2 times GI50 after 24 hrs by flow cytometry; type: functional
MCF7 [6] = test: Cell cycle arrest in human MCF7 cells assessed as S phase accumulation at 2 times GI50 after 24 hrs by flow cytometry; type: functional
MCF7 [7] = test: Cell cycle arrest in human MCF7 cells assessed as G2/M phase accumulation at 2 times GI50 after 24 hrs by flow cytometry; type: functional
M21 [8] = test: Inhibition of nuclear translocation of thioredoxin 1 in human M21 cells at 25 uM after 18 hrs by immunocytochemistry; type: functional, cell-based; procedure, shortened: as §2
M21 [9] = test: Inhibition of nuclear translocation of thioredoxin 1 in human M21 cells at 0.1 uM after 18 hrs by immunocytochemistry; type: functional, cell-based; procedure, shortened: as §2

SMILES	Activity (M21 [3])	Activity (M21 [4])	Activity (MCF7 [5]) [%]	Activity (MCF7 [6]) [%]	Activity (MCF7 [7]) [%]	also measured
O=C(NCCCl)Nc1cccc(OCc2ccccc2)c1	inactive	inactive	–	–	–	GI50 (HT-29): 2900 nM; GI50 (M21 [1]): 6.5 µM; GI50 (MCF7 [2]): 10 µM
O=C(NCCCl)Nc1ccc(I)cc1	Active	Active	25	33	42	–
Cc1ccc(NC(=O)NCCCl)cc1C	–	inactive	–	–	–	Activity (M21 [8]): inactive
Cc1ccc(NC2=NCCO2)cc1C	–	Active	–	–	–	–
CC(=O)O[C@H]1C(=O)[C@@]2(C)[C@H]([C@H](OC(=O)c3ccccc3)[C@]3(O)C[C@H](OC(=O)[C@H](O)[C@@H](NC(=O)c4ccccc4)c4ccccc4)C(C)=C1C3(C)C)[C@]1(OC(C)=O)CO[C@@H]1C[C@@H]2O	–	–	–	–	–	Activity (M21 [9]): inactive
CC[C@]1(O)C[C@@H]2CN(CCc3c([nH]c4ccccc34)[C@@](C(=O)OC)(c3cc4c(cc3OC)N(C)[C@H]3[C@@](O)(C(=O)OC)[C@H](OC(C)=O)[C@]5(CC)C=CCN6CC[C@]43[C@@H]65)C2)C1	–	–	–	–	–	Activity (M21 [9]): inactive
COc1cc2c(c(OC)c1OC)-c1ccc(OC)c(=O)cc1[C@@H](NC(C)=O)CC2 [COLCHICINE]	–	–	19	19	62	Activity (M21 [9]): inactive
O=C(NCCCl)Nc1ccc(OC2CCCC2)cc1	Active	–	72	19	9	–
O=C(NCCCl)Nc1ccc(OC2CCCCC2)cc1	Active	–	57	29	14	–
O=C(NCCCl)Nc1ccc(Oc2ccccc2)cc1	–	inactive	–	–	–	Activity (M21 [8]): inactive
O=C(NCCCl)Nc1ccc(OC2CCCCCC2)cc1	Active	–	75	19	6	–
CC(C)(C)c1ccc(NC(=O)NCCCl)cc1	inactive	inactive	17	24	58	–
O=C(NCCCl)Nc1ccc2ccccc2c1	Active	Active	–	–	–	–
O=C(NCCCl)Nc1cccc(OC2CCCCC2)c1	Active	–	59	33	8	–
